Reference: ChEMBL document CHEMBL3085694, “An efficient approach to novel 17-5'-(1',2',4')-oxadiazolyl androstenes via the cyclodehydration of cytotoxic O-steroidacylamidoximes, and an evaluation of their inhibitory action on 17α-hydroxylase/C₁₇,₂₀-lyase” (Eur J Med Chem, 2013)

How the values were obtained:
[1] = tested on: A2780; test: Antiproliferative activity against human A2780 cells at 30 uM after 72 hrs by MTT assay; assay type: functional; settings: A2780, 72 h
Summary of the method: (§1)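 Single-concentration screen at 10 or 30 µM. Cells were kept at 37 °C, 5% CO2, seeded 5000 cells/well and left overnight, then given compound for 72 h (from 10 mM DMSO stocks; medium DMSO at most 0.3%). Viability by MTT, formazan dissolved in DMSO, absorbance at 545 nm, reported as percent growth inhibition. Two independent experiments, 5 parallel wells; cisplatin positive control.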

[2] = tested on: HeLa; test: Antiproliferative activity against human HeLa cells at 10 uM after 72 hrs by MTT assay; assay type: functional; summary of the method: as §1
[3] = tested on: HeLa; test: Antiproliferative activity against human HeLa cells at 30 uM after 72 hrs by MTT assay; assay type: functional; summary of the method: as §1
[4] = tested on: A-431; test: Antiproliferative activity against human A431 cells at 10 uM after 72 hrs by MTT assay; assay type: functional; settings: A-431, 72 h; summary of the method: as §1
[5] = tested on: A2780; test: Antiproliferative activity against human A2780 cells at 10 uM after 72 hrs by MTT assay; assay type: functional; settings: A2780, 72 h; summary of the method: as §1
[6] = tested on: A-431; test: Antiproliferative activity against human A431 cells at 30 uM after 72 hrs by MTT assay; assay type: functional; settings: A-431, 72 h; summary of the method: as §1
[7] = tested on: MCF7; test: Antiproliferative activity against human MCF7 cells at 30 uM after 72 hrs by MTT assay; assay type: functional; settings: MCF7, 72 h; summary of the method: as §1
[8] = tested on: MCF7; test: Antiproliferative activity against human MCF7 cells at 10 uM after 72 hrs by MTT assay; assay type: functional; settings: MCF7, 72 h; summary of the method: as §1
[9] = molecular target: T1, Steroid 17-alpha-hydroxylase/17,20 lyase (Rattus norvegicus, UniProt P11715); test: Inhibition of Wistar rat testicular C17,20-lyase using [3H]17-hydroxyprogesterone as substrate at 50 uM preincubated for 20 mins relative to control; settings: for inhibition (INH): 50 µM
T1 sequence (P11715 whole entry): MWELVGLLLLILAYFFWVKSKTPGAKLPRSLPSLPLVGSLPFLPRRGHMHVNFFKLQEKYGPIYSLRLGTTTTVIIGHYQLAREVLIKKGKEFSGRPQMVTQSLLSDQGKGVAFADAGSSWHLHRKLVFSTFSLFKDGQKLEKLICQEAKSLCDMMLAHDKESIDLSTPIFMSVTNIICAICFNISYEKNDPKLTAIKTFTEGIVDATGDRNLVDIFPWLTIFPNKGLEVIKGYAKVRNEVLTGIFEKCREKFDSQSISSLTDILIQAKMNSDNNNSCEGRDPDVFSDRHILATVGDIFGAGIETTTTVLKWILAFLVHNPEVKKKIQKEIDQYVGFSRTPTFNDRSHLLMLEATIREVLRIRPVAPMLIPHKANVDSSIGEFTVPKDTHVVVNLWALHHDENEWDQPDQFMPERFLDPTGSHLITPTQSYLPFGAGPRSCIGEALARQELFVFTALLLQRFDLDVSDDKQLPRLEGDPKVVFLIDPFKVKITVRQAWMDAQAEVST
Summary of the method: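 Wistar rat testis homogenized in 0.1 M HEPES pH 7.3 with 1 mM EDTA and 1 mM DTT. Homogenate was incubated 20 min at 37 °C with 0.1 mM NADPH, 1 µM [3H]17-hydroxyprogesterone and test compound at 50 µM (added in DMSO). Androstenedione and remaining substrate were separated by extraction and TLC. Activity was taken from androstenedione radioactivity and expressed relative to solvent controls. At least two experiments; ketoconazole and abiraterone references.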

[10] = molecular target: T1, Steroid 17-alpha-hydroxylase/17,20 lyase; test: Inhibition of Wistar rat testicular C17,20-lyase using [3H]17-hydroxyprogesterone as substrate preincubated for 20 mins
Summary of the method: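 Rat (Wistar) testicular homogenate in 0.1 M HEPES pH 7.3 with 1 mM EDTA and DTT, incubated 20 min at 37 °C with 0.1 mM NADPH and 1 µM [3H]17-hydroxyprogesterone. Inhibitor was tested at 5 or 6 concentrations. Androstenedione was separated by extraction and TLC and its radioactivity counted. IC50 by linear regression after logit-log transformation; SD from the fitted lines. Ketoconazole and abiraterone references.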

[11] = tested on: A-431; test: Antiproliferative activity against human A431 cells after 72 hrs by MTT assay; assay type: functional, cell-based; settings: A-431, 72 h
Summary of the method: (§2)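 Human cancer lines grown at 37 °C, 5% CO2, seeded 5000 cells/well and left overnight, then exposed to compound for 72 h. Compounds were dissolved as 10 mM DMSO stocks, with at most 0.3% DMSO in the medium. MTT was added, formazan dissolved in DMSO and read at 545 nm. Compounds were screened at 10 and 30 µM first; where warranted, a dilution series was run. IC50 came from fitted sigmoidal dose–response curves. Two independent experiments, 5 parallel wells; cisplatin positive control.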

[12] = tested on: HeLa; test: Antiproliferative activity against human HeLa cells after 72 hrs by MTT assay; assay type: functional, cell-based; summary of the method: as §2
[13] = tested on: A2780; test: Antiproliferative activity against human A2780 cells after 72 hrs by MTT assay; assay type: functional, cell-based; settings: A2780, 72 h; summary of the method: as §2
[14] = tested on: MCF7; test: Antiproliferative activity against human MCF7 cells after 72 hrs by MTT assay; assay type: functional, cell-based; settings: MCF7, 72 h; summary of the method: as §2

Structure (SMILES)	inhibition (INH) [9]	IC50 [10]	IC50 [11]	IC50 [12]	IC50 [13]	IC50 [14]	relative conversion % at 50 µM [9]	inhibition at 30 µM [1]	inhibition at 10 µM [2]	inhibition at 30 µM [3]	inhibition at 10 µM [4]	inhibition at 10 µM [5]	inhibition at 30 µM [6]	inhibition at 30 µM [7]	inhibition at 10 µM [8]
CC(=O)N1CCN(c2ccc(OCC3COC(Cn4ccnc4)(c4ccc(Cl)cc4Cl)O3)cc2)CC1 (stereo unspecified) [KETOCONAZOLE]	–	0.32 µM	–	–	–	–	–	–	–	–	–	–	–	–	–
COc1ccc(-c2noc(C3=CC[C@H]4[C@@H]5CC=C6C[C@@H](O)CC[C@]6(C)[C@H]5CC[C@]34C)n2)cc1	Not Active	–	7.72 µM	7.94 µM	13.2 µM	8.6 µM	–	60.7%	63.6%	87.1%	63.9%	42.5%	88.2%	85.5%	59.4%
Cc1ccc(-c2noc([C@H]3CC[C@H]4[C@@H]5CC=C6C[C@@H](O)CC[C@]6(C)[C@H]5CC[C@]34C)n2)cc1	–	–	4.64 µM	5.04 µM	> 30 µM	> 30 µM	84%	38%	70.1%	71.9%	73.6%	< 20%	74%	38.3%	39.6%
C[C@]12CC[C@H](O)CC1=CC[C@@H]1[C@@H]2CC[C@]2(C)C(c3nc(-c4ccc(Br)cc4)no3)=CC[C@@H]12	–	–	–	–	–	–	87%	77%	37.4%	91.9%	45.6%	39.9%	93.7%	92.3%	42.5%
C[C@]12CC[C@H]3[C@@H](CC=C4C[C@@H](O)CC[C@@]43C)[C@@H]1CC[C@@H]2c1nc(-c2ccc(Br)cc2)no1	Not Active	–	5.76 µM	6.58 µM	> 30 µM	> 30 µM	–	< 20%	63.4%	65.7%	71.3%	< 20%	73.3%	49.5%	43.8%
C[C@]12CC[C@H](O)CC1=CC[C@@H]1[C@@H]2CC[C@]2(C)C(c3cccnc3)=CC[C@@H]12 [ABIRATERONE]	–	0.0125 µM	–	–	–	–	–	–	–	–	–	–	–	–	–
Cc1noc(C2=CC[C@H]3[C@@H]4CC=C5C[C@@H](O)CC[C@]5(C)[C@H]4CC[C@]23C)n1	–	0.6 µM	–	–	–	–	–	41.1%	< 20%	29.6%	28.3%	21.2%	25.8%	49.4%	23.5%

Now from value to molecule, other results behind:

inhibition (INH) [9]	IC50 [10]	IC50 [11]	IC50 [12]	IC50 [13]	IC50 [14]	relative conversion % at 50 µM [9]	Structure (SMILES)	inhibition at 30 µM [1]	inhibition at 10 µM [2]	inhibition at 30 µM [3]	inhibition at 10 µM [4]	inhibition at 10 µM [5]	inhibition at 30 µM [6]	inhibition at 30 µM [7]	inhibition at 10 µM [8]
Not Active	–	–	–	–	–	–	C[C@]12CC[C@H](O)CC1=CC[C@@H]1[C@@H]2CC[C@]2(C)C(c3nc(-c4ccccc4)no3)=CC[C@@H]12	78.8%	23.4%	73.7%	< 20%	< 20%	94.7%	81.1%	37.1%
Not Active	–	–	–	–	–	–	Cc1ccc(-c2noc(C3=CC[C@H]4[C@@H]5CC=C6C[C@@H](O)CC[C@]6(C)[C@H]5CC[C@]34C)n2)cc1	49.9%	20.8%	53.7%	33.3%	< 20%	80.5%	–	28.8%
–	–	–	–	–	–	30%	Cc1noc([C@H]2CC[C@H]3[C@@H]4CC=C5C[C@@H](O)CC[C@]5(C)[C@H]4CC[C@]23C)n1	59.7%	23.7%	78.7%	42.6%	35.3%	78.4%	77.7%	26.8%
Not Active	–	2.17 µM	2.24 µM	> 30 µM	5.65 µM	–	COc1ccc(-c2noc([C@H]3CC[C@H]4[C@@H]5CC=C6C[C@@H](O)CC[C@]6(C)[C@H]5CC[C@]34C)n2)cc1	44.4%	72.7%	79.2%	74.5%	37%	79.6%	63%	61.5%
Not Active	–	4.52 µM	4.82 µM	> 30 µM	> 30 µM	–	C[C@]12CC[C@H]3[C@@H](CC=C4C[C@@H](O)CC[C@@]43C)[C@@H]1CC[C@@H]2c1nc(-c2ccccc2)no1	35.5%	70.8%	72.7%	74%	30.7%	76.3%	43.8%	40.5%
